Results as given in the EternaBench riboswitch data.

Test system: MS2 coat protein
Experiment: apparent Kd, MS2 coat protein; higher = weaker binding; RNA-MaP array; FMN 200 µM where present
Outline: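 Stalled E. coli RNA polymerase transcribed each design on Illumina sequencing-chip clusters. The clusters were titrated with SNAP-549-labelled MS2 coat protein, starting at 0.7 or 1.5 nM and doubling up to 3 µM, first without ligand and then with constant ligand, in 100 mM Tris-HCl pH 7.5, 80 mM KCl, 4 mM MgCl2, BSA, DTT, yeast tRNA and Tween-20. Green signal was normalised to red-channel RNA signal and to the control-cluster median Fmax. The apparent Kd is the median of filtered binding-curve fits made for each cluster.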

[1] = designed as: OFF switch for flavin mononucleotide, no ligand
[2] = ligand present: flavin mononucleotide, designed as: OFF switch for flavin mononucleotide
[3] = designed as: ON switch for flavin mononucleotide, no ligand
[4] = ligand present: flavin mononucleotide, designed as: ON switch for flavin mononucleotide

Sequence	apparent Kd [1] [nM]	apparent Kd [2] [nM]	apparent Kd [3] [nM]	apparent Kd [4] [nM]
GCUGCGCGAGGAUAUGCGGUUUGCGCUGUGGCCCGUGGCGUACAUGAGGAUCACCCAUGUAGAAGGCGUGCGGG	11.6	12.1		
GGACGUCACAUUAACAUGAGGAUCACCCAUGUCAAAAGACAUGAGGAUAUGGAUAAUAAUAUAAACCAGAAGGCAUGGACGUCC			526	29.2
GCUGGACGAGGAUAUAUAUGACGUGCUUCGGCACGAAGGUCACAUGAGGAUCACCCAUGUAGAAGGUGUCCAGC	30.7	106		
CCACCUACUGAGGAUAUUGCAUCACCCGACUGAUAAGAAGGCAGAACAUGAGGAUCACCCAUGUGGGUACUCAC	94	103		
GCUGCGCGAGGAUAUGCGGUUUGUGCUUUGGGCCCUGGCGUACAUGAGGAUCACCCAUGUAGAAGGCGUGUGGG	43.6	38.4		
GGAAAUCAUGUAGGAUAUGCAUGGCGAAGCUACGCAGAAGGACAUGAGGAUCACCCAUGUUCUGGCUACCGGAUACGGUGGCAA	20.7	94.3		
CAUUAAUUCAUUAUAGUAAUUAUACAGGAUAUGUAACAUGAGGAUCACCCAUGUAUUCUUGGUUAACAGAAGGGUAUUACUUGU	17.5	27.6		
GGAUAGGACAGAGGAUAUACGUGCUAGAGAUACUAGCAAAAUUUCCUUACAUGAGGAUCACCCAUGUAGAAGGCUGUCCUAUCG	5.79	12.7		
UUAUUAUGUGUAGGAUAUGCAUAUUAUUAUUAUGCAGAAGGACAUGAGGAUCACCCAUGUAUAUUAUUAUUAUAUAUUAUAUAU	30.9	46.2		
ACAUGUUUUGUAGGAUAUCACUUGUUAUGUUAUAUAUUUGUUAUAAUCUAUUGAGAAGGACAUUUACAUGAGGAUCACCCAUGU	8.83	7.08		
AGGUGUCCUGAGAAAUUUCUCCACAUGAGGAUCACCCAUGUAGAGGAUAUCGACGCUGUGCGGUUCGAGAAGGCUACACUAAUU	6.54	22.7		
UGAUCGAGAGAUCUUAGAUUCUGGUAGGAUAUACAUUAUGUUUGAUAUACAUGAGGAUCACCCAUGUAGAAGGACUAGAGUCUA	7.34	15.9		
GCACGGCAUGUAGGAUAUCGAGCGCCGGGCGCUCGAGAAGGACAUGAGGAUCACCCAUGUAUUCUGAGUGACAGAGUGCUGUGC	19	46.8		
UUAACAUGCUUAGGAUAUCGGAUUUUUUUUUUUCGAGAAGGAAGAUUCUUUUUUUUUUACAUGAGGAUCACCCAUGUUUAUUUU	10.2	5.78		
CAGGUAGACUGAGGAUAUACAAAAGACCUAGUCUAUCUAGGUCACAUCACAUGAGGAUCACCCAUGUAGAAGGCAGUCUGCCUG	16.2	27.1		
UUAUUGUGAGGAUAUCCAAUAUAUGACAUGAGGAUCACCCAUGUUUCCACUCGUACCUCCGGAGAAGGCACAGUUU	31.2	24.1		
UUUAUAAAGGUAGGAUAUUGUAUUAUAAUUAAAUAAGAAGGAUCACACAUGAGGAUCACCCAUGUAUGAGGAUCACCCAUGUAU	15.7	14.4		
GCCAGUUAUGUAGGAUAUGCGAAGCGAGCCUGAGCAGAAGGACAUGAGGAUCACCCAUGUGUUGCGGUUUGAGUACUGAUCGCU	24.4	89.4		
UGAUCGAGAGAUCUUAGAUUCUGGUAGGAUAUACAUUAUGUAUUAUAUACAUGAGGAUCACCCAUGUAGAAGGACUAGAGUCUA	6.7	11.8		
GGUGGACAUGAGGAUCACCCAUGUGAGGAUAUCGGCUGGCUAGUGGCGGCUGGCUUCUCGAGAAGGCGCAUAGU	49.7	72.5		
UGUUGAUAGCAGAAGGACAUGAGGAUCACCCAUGUAUGGAUACAAAUUUAUGUAGGAUAUGCUAUUAACUAAGAGUGAGCGUUC	9.46	42.5		
UAAAGACAUGAGGAUCACCCAUGUGAGGAUAUCGGAGGUGACGGAGCGUCGAGUUCGGCGAGAAGGCGCAGGAA	81	53.9		
AAUAUGAGCUGGAAUAAAACCUUGACAUGAGGAUCACCCAUGUAGGAUAUCAGCACGAUAAGUGCUGAGAAGGACAACCAGCUC	14.4	15.6		
UAAGGGUAAUGAGGAUAUAACGGGUGACAUGAGGAUCACCCAUGUGGUUUGUUAUGGUCGAGCCGUUAGAAGGCAUUGUAAGCA	1070	1120		
AUCAGCUCGUCAGGAUAUACGUCACUGCGUCAGCAGUGUGGAAAGAUCACAUGAGGAUCACCCAUGUAGAAGGGACGAGCUGAU	36.2	279		
AUCGAACAUGAGGAUCACCCAUGUCAGUCGAACCAAGGAUAUGGGCAGGGUUCUCUUGCACCAGAAGGUGGCUAAA			56.9	95.7
UUAUUAAACAUUAACAUGAGGAUCACCCAUGUCAAAAGACAUGAGGAUAUGGAUCCUAAUUGGAUCCAGAAGGCAUGUAUUAAU			156	15.6
AAAACAUGAGGAUCACCCAUGUAAAGAUCGGUUAAUAGAAGUGAGGAUAUACGAAGUUAAAGCUGGUAGAAGGCACUGGGUACA			34.7	33.2

Sequence	apparent Kd [1] [nM]	apparent Kd [2] [nM]	apparent Kd [3] [nM]	apparent Kd [4] [nM]
CGCGAACAGGCUAACAUGAGGAUCACCCAUGUGGACUCAUGGUAGGAUAUCGGGAAGGAGGAAACCGAGAAGGGCCGGUGAGCC			498	359
ACUGACAUGAGGAUCACCCAUGUCUUGAAUAGGUCAAAUUCACAGGAUAUGCACGAGGACAGAGUGCAGAAGGGUGAUGCAAUG			47.7	11.7
ACACAGCGAGGAUAUACAUGAGGAUCACCCAUGUGGUGGCGGUUACGGUAGGACUAGUGUAGAAGGUGCCGUGG	480	414		
UAAAAGUGAGGAUAUACAUUAAGGUAAGUCCGGAUGCGAAGACAUGAGGAUCACCCAUGUAGAAGGCACACAAA	32.1	146		
GUCAUCUCAUGAGGAUAUGCUCGGGUUUCCCGAGCAGAAGGCAUGUCAUAAGACAUGAGGAUCACCCAUGUAUUUAAGAUUGUA			49.6	8.92
CGCUAAUAAUUAAUAUUAAUUGUACAGGAUAUGUUACAUGAGGAUCACCCAUGUAUUGGGUUUAAACAGAAGGGUAUAUUAGCG	191	81.4		
UGACCCAUGACAUGAGAUGACAUGAGGAUCACCCAUGUGUACAAGGAUAUGUUGGUCAAAGGUCGGCAGAAGGUGUAAUGGGAU	59.8	146		
AUGCUAUACGAAGGAUAUGGUUACAUGAGGAUCACCCAUGUAAUUCUUGUGAUCUUGUUUAAGUUCCAGAAGGUCGUAUAGCUA	29.1	88.2		
CGCAGCGCAGGAUAUACAUGAGGAUCACCCAUGUACUGGCUCGGCACAGGGUCUCAAGGUAGAAGGGUGCAAAU	22.6	23.1		
AGAAAACAUGAGGAUCACCCAUGUGAGGAUAUCGAUGUCCAAGGGUGGGUGCGGGACUCGAGAAGGCACUUGGA	80.6	137		
ACAUAGUGAGGAUAUGCUGCUCGUCACUUGCGUGAUGAGUAGCAGAAGGCACAUGAGGAUCACCCAUGUAAAGA	42.3	63.7		
AUAUUGUGAGGAUAUCCAAUAUAUGACAUGAGGAUCACCCAUGUUUCCACUCGUACCUCCGGAGAAGGCACAUUUU	27	24		
AGUUAAUAUCGAGGAUAUCUCAUGGAGACAUGAGGAUCACCCAUGUGAAUGGGAGAAGGCGAUAUUAACAGCAUGUUACAUGCA			284	21.2
GCCGGCUAAUGAGGAUAUGGCACCUUAUUGGUGCCAGAAGGCAUGUCAAUUGACAUGAGGAUCACCCAUGUAUUAUAGUUGGCG			422	115
GCGGUACAUGAGGAUCACCCAUGUCAGGAUAUCCGCUGUUUGUUGAUUAGCAGGCGGUGGAGAAGGGACUUCGC	36.6	36		
UGUUGUAUUACAGGAUAUCUAGUAUUUUAAUUUAGAGAAGGGUAUUCACAUGAGGAUCACCCAUGUAUAUACGAGGAAGUUGUG			51.3	61.6
ACAUGCGGAUGAGGAUAUUCAUUCAUGAGGAUAGAAGAAGGCAUACAUGAGGAUCACCCAUGUAUACGCAUGAGGAUCCCUUAU	24.8	32.7		
GGAUGACAUAGUCAUCCUUAACGAACAUGAGGAUCACCCAUGUAGGAUAUGCUACUCAACGAGUAGCAGAAGGACAUGUGUCUU	26.5	142		
GCCAUCGUAUGAGGAUAUGGCACCGAAACGGUGCCAGAAGGCAUGUCAAUAGACAUGAGGAUCACCCAUGUGUUAUCGAUGGCA			379	36.5
AUUGUUUAUGUAGGAUAUGCGAGGCGAGCCUAAGCAGAAGGACAUGAGGAUCACCCAUGUAUUGCGGUCUGCGUUCAGAUCGCU	30.5	127		
CUUUUAUAAUAGAAGGUAGACUUCAUGAGGAUCACCCAUGUGUUGGUACUAAGGAUAUGUAAUAACAUGAGGAUCACCCAUGUU			15.8	16.1
AAAUAAAGGACUGAGGAUAUACCACAUGAAACAUGAGGAUCACCCAUGUAAUAAUACAAAGGGUGGUAGAAGGUAGUCCACAAACA			34.9	16.8
UUUUUGUGAGGAUAUCAGUAGUAGAACAAUAGUACUACUACUGAGAAGGCACAUGAGGAUCACCCAUGUUCUUC	29	133		
CCGCAAAAGCAGGAUAUCGUAUCGGAAACGAUACGAGAAGGGUUUACAUGAGGAUCACCCAUGUUCCUUAGCGG	29.1	38		
GGAGCUCCUGACAUGAGGAUCACCCAUGUUCACUUAUUAAAUCAGGAUAUCCUCUCGAAACGAGAGGAGAAGGGAUAUGCUCCU			7.58	7.04
GGCGGUGAUCUAUUAGGACACAUGAGGAUCACCCAUGUGACAGAGGAUAUACGGAACUUUGGAUAGUAGAAGGCUGUCGCAAAA	315	119		
GGAGAACACAUUAACAUGAGGAUCACCCAUGUCAAAAGACAUGAGGAUAUGGAUCCGAAAAGGAUCCAGAAGGCAUGGUGCUCC			511	26.5
